From ChEMBL document CHEMBL1139344, “Antagonists of the human A(2A) adenosine receptor. 4. Design, synthesis, and preclinical evaluation of 7-aryltriazolo[4,5-d]pyrimidines” (J Med Chem, 2009)
Values after ≈ are worked out from the molar mass of the structure shown. Active and inactive are the calls of the source. No cut-off for these calls is given here.

Legend:
Adenosine receptor A2a = Adenosine receptor A2a (Homo sapiens, UniProt P29274); experiment: Displacement of radioligand from human recombinant adenosine A2A receptor at 21 degC after 90 mins by cell-based microplate scintillation counting
Adenosine receptor A2a, sequence (P29274 whole entry): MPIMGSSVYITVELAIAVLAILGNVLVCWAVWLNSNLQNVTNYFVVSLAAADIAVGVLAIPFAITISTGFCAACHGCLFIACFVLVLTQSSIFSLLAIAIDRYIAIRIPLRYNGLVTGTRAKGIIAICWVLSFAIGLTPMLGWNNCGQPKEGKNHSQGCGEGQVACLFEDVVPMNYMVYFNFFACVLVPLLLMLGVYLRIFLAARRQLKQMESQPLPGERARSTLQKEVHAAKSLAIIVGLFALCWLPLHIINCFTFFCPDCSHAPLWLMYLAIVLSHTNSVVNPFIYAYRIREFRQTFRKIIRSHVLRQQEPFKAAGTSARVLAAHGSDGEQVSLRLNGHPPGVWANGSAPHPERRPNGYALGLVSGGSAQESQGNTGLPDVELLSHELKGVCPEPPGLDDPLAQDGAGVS

Adenosine receptor A1 = target: T1, Adenosine receptor A1 (Homo sapiens, UniProt P30542); experiment: Displacement of radioligand from human recombinant adenosine A1 receptor at 21 degC after 90 mins by cell-based microplate scintillation counting
T1 sequence (P30542 whole entry): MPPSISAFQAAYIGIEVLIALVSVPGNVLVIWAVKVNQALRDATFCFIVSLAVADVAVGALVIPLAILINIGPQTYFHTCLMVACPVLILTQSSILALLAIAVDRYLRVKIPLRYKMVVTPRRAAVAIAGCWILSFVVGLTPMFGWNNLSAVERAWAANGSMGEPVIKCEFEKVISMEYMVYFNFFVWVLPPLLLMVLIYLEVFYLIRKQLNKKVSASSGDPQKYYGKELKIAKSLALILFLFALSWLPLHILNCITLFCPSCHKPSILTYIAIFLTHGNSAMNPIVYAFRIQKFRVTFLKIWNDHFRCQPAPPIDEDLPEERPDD

Adenosine receptor A3 = target: T2, Adenosine receptor A3 (Homo sapiens, UniProt P0DMS8); experiment: Displacement of radioligand from human recombinant adenosine A3 receptor at 21 degC after 60 mins by cell-based microplate scintillation counting
T2 sequence (P0DMS8 whole entry): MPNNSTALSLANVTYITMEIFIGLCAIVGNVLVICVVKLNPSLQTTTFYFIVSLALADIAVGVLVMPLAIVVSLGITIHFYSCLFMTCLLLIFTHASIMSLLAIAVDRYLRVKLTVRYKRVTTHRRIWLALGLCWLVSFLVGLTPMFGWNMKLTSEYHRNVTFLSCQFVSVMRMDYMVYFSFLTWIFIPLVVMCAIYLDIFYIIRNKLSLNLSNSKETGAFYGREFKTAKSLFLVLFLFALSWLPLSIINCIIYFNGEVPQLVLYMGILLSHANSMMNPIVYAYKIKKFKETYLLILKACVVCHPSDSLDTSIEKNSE

Adenosine receptor A2b = target: T3, Adenosine receptor A2b (Homo sapiens, UniProt P29275); experiment: Displacement of radioligand from human recombinant adenosine A2B receptor at 21 degC after 60 mins by cell-based microplate scintillation counting
T3 sequence (P29275 whole entry): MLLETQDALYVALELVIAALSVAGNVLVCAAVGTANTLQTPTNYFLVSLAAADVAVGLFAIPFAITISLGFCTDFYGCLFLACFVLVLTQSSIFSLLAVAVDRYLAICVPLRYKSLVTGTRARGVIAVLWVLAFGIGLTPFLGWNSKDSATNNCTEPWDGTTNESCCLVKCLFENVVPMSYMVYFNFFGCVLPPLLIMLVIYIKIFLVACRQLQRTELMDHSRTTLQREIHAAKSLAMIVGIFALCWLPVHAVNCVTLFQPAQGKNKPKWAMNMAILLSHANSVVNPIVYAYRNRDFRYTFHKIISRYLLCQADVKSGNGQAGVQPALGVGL

Mus musculus = experiment: Reversal of haloperidol-induced hypolocomotion in TO mouse assessed as time spent for locomotor activity at 30 mg/kg, po administered 15 mins prior and measured for 60 mins; assay type: functional, organism-based; design: dose 30 mg/kg
[1] = Aqueous solubility in phosphate buffered saline; assay type: physicochemical
Liver microsomes = experiment: Metabolic stability in rat liver microsomes after 30 mins; assay type: ADME, Microsome; settings: 0.5 h
Summary of the method: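 Turnover by rodent liver microsomes measured as percent turnover after 30 min.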

Rattus norvegicus = experiment: Reversal of haloperidol-induced hypolocomotion in Sprague-Dawley rat assessed as time spent for locomotor activity at 30 mg/kg, po administered 120 mins prior and measured for 60 mins; assay type: functional, organism-based; design: dose 30 mg/kg

Row | Structure (SMILES) | Ki (Adenosine receptor A2a) | Ki (Adenosine receptor A1) | Ki (Adenosine receptor A3) | Ki (Adenosine receptor A2b) | Activity (Mus musculus) | solubility [1] | Stability (Liver microsomes) | Activity (Rattus norvegicus)
1 | Nc1nc(-c2ccco2)c2nnn(Cc3cc(F)ccc3F)c2n1 | 2.2 nM | 98 nM | 450 nM | 128 nM |  |  |  | 
2 | Nc1nc(-c2ccco2)c2nnn(Cc3cccc(C(=O)O)c3)c2n1 | 832 nM | 4140 nM | 3810 nM | 2110 nM |  |  |  | 
3 | NC(=O)c1cccc(Cn2nnc3c(-c4ccco4)nc(N)nc32)c1 | 11.1 nM | 700 nM | 2580 nM | 132 nM | inactive | 30 µM (≈ 10.1 µg/mL) | Stable | inactive
4 | Nc1nc(-c2ccco2)c2nnn(Cc3cccc(F)c3F)c2n1 | 2.3 nM | 110 nM | 619 nM | 79 nM |  |  |  | 
5 | Cc1cccc(Cn2nnc3c(-c4ccco4)nc(N)nc32)c1 | 3 nM | 45 nM | 360 nM | 254 nM |  |  |  | 
6 | Nc1nc(-c2ncco2)c2nnn(Cc3ccccc3F)c2n1 | 41 nM | 599 nM | 2110 nM | 836 nM |  |  |  | 
7 | Nc1nc(-c2ccco2)c2nnn(Cc3ccc([N+](=O)[O-])cc3)c2n1 | 28 nM | 769 nM | 1230 nM | 440 nM | inactive | 30 µM (≈ 10.1 µg/mL) | Stable | inactive
8 | Cc1csc(-c2nc(N)nc3c2nnn3Cc2ccccc2F)n1 | 2.2 nM | 203 nM | 1260 nM | 53 nM |  |  |  | 
9 | Nc1nc(-c2cnn[nH]2)c2nnn(Cc3ccccc3F)c2n1 | 400 nM | 2960 nM | 2810 nM | 1290 nM | inactive | 30 µM (≈ 9.34 µg/mL) | Stable | inactive
10 | Nc1nc(-c2ccco2)c2nnn(Cc3ccc4[nH]ncc4c3)c2n1 | 8.6 nM | 190 nM | 2430 nM | 206 nM |  |  |  | 
11 | COc1cccc(Cn2nnc3c(-c4ccco4)nc(N)nc32)c1 | 1.8 nM | 77 nM | 563 nM | 643 nM |  |  |  | 
12 | NCc1ccc(Cn2nnc3c(-c4ccco4)nc(N)nc32)cc1 | 241 nM | 4910 nM | > 10000 nM | 916 nM |  |  |  | 
13 | Nc1nc(-c2cc[nH]n2)c2nnn(Cc3ccccc3F)c2n1 | 239 nM | 1660 nM | 1290 nM | 1780 nM | inactive | 30 µM (≈ 9.31 µg/mL) | Stable | inactive
14 | Nc1nc(-c2ccco2)c2nnn(Cc3c(F)cccc3F)c2n1 | 1.9 nM | 42 nM | 203 nM | 24 nM |  |  |  | 
15 | Cc1cnc(-c2nc(N)nc3c2nnn3Cc2ccccc2F)s1 | 8.5 nM | 86 nM | 338 nM | 199 nM |  |  |  | 
16 | Nc1nc(-c2ccco2)c2nnn(Cc3ccccc3)c2n1 | 1.9 nM | 83 nM | 285 nM | 122 nM | inactive | 30 µM (≈ 8.77 µg/mL) | Stable | inactive
17 | Nc1nc(-c2ccco2)c2nnn(Cc3ccccc3[N+](=O)[O-])c2n1 | 6.6 nM | 400 nM | 168 nM | 383 nM |  |  |  | 
18 | Nc1nc(-c2ccco2)c2nnn(Cc3ccc4[nH]ccc4c3)c2n1 | 1.1 nM | 27 nM | 606 nM | 59 nM |  |  |  | 
19 | Nc1nc(-c2ccco2)c2nn[nH]c2n1 | 194 nM | 3620 nM |  |  | inactive | 30 µM (≈ 6.07 µg/mL) | Stable | inactive
20 | Nc1nc(-c2cncs2)c2nnn(Cc3ccccc3F)c2n1 | 31 nM | 894 nM | 1780 nM | 423 nM |  |  |  | 
21 | Nc1nc(-c2ccco2)c2nnn(Cc3cccc(Cl)c3)c2n1 | 2.3 nM | 76 nM | 269 nM | 160 nM |  |  |  | 
